Measurements reported in publication PMC8788976 (Veterinary Medicine and Science, 2021).

Key:
[1] = Single oral dose pharmacokinetic study in Beagle dogs; type: in vivo; details: for AUC 24h / AUC last / C max: mean ± SD; for T last / T max: median (range)
Outline: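 Single oral dose of 1 or 4 mg/kg given as micronised drug in gelatine capsules, followed by 5 ml water; dogs fasted overnight until 4 h post-dose. Jugular blood taken pre-dose, at 0.25–12 h, then daily to day 21. K3-EDTA plasma (2500 g, 15 min, 4°C) stored at −80°C. Parent and pyrazol metabolite measured by SPE then HPLC-MS/MS (celecoxib internal standard). Non-compartmental analysis: Cmax observed; AUC by linear trapezoidal rule; AUCinf extrapolated using the terminal rate constant.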

[2] = Plasma concentrations in the single dose arthritis induction study; type: in vivo, Beagle dogs
Outline: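 Ten male Beagles (23–36 months, 9–12 kg); six received oral 4 mg/kg on day 0 and again on day 12. Urate crystal suspension injected into the stifle joint on days 0 (2 h post-dose), 2, 7, 14 and 21. Jugular blood taken at each injection time and processed as for plasma PK. Parent and pyrazol metabolite quantified by HPLC-MS/MS.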

[3] = Plasma concentrations in the repeated dose arthritis induction study; type: in vivo, Beagle dogs
Outline: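 Twelve male Beagles given oral 8 mg/kg on day 0, then 4 mg/kg weekly on days 7, 14 and 21, with stifle urate crystal inductions during the study. Jugular blood taken at time points including each intra-articular injection, and through day 56. Plasma processed as in the PK study. Pyrazol metabolite quantified by SPE then HPLC-MS/MS; values reported as mean ± SD.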

[4] = Population PK model of enflicoxib and pyrazol metabolite; set-up: species or system Beagle dogs
Outline: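 Population PK model built from two sources. Toxicokinetic data: 228 samples from 12 Beagles, days 1 and 28, daily 1 or 4 mg/kg. PK data: 341 parent/metabolite samples from 26 Beagles in the oral PK and two arthritis studies. Structure: two-compartment parent (first-order absorption with lag, first-order elimination) and three-compartment metabolite. Body weight included as covariate. Evaluated by visual predictive check (90% intervals); parameter CIs from non-parametric bootstrap.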

[5] = tested on: urate crystal-induced acute arthritis; type: in vivo, Beagle dogs; details: plasma level, acute arthritis induction model in dogs
Outline: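 Efficacy dataset: 18 enflicoxib-treated dogs from both urate arthritis studies, giving 71 paired observations of plasma parent or pyrazol metabolite level and lameness score taken at the same time. These pairs were linked to the population PK model to define the minimum effective plasma concentration.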

[6] = tested on: COX-2 enzymes isolated from sheep placenta; details: ref Wagemakers et al., 2009; cited from earlier work
[7] = tested on: urate crystal-induced acute arthritis; experiment: Single dose arthritis induction study; type: in vivo, Beagle dogs
Outline: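 Male Beagles (23–36 months, 9–12 kg). Groups: six dogs oral 4 mg/kg on days 0 and 12; three dogs reference coxib 2 mg/kg on days 0 and 14; one dog untreated. Stifle urate crystal injections on days 0 (2 h post-dose), 2, 7, 14 and 21. Blinded scoring before and 0.5–12 h after each injection. Standing plus walking lameness summed as CLS; pain scored on palpation.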

Compound: NS(=O)(=O)c1ccc(-n2nc(C(F)(F)F)cc2-c2ccc(F)cc2F)cc1 [Pyrazol metabolite]
- AUC 24h ([1]; single oral enflicoxib 1 mg/kg): 1104 ± 502 ng·h/mL
- AUC last ([1]; single oral enflicoxib 1 mg/kg): 40,784 ± 10,228 ng·h/ml
- C max ([1]; single oral enflicoxib 1 mg/kg): 165.8 ± 48.5 ng/mL
- T last ([1]; single oral enflicoxib 1 mg/kg): 480 h
- T max ([1]; single oral enflicoxib 1 mg/kg): 132.0 (96–168) h
- AUC 24h ([1]; single oral enflicoxib 4 mg/kg): 2647 ± 1322 ng·h/mL
- AUC last ([1]; single oral enflicoxib 4 mg/kg): 132,329 ± 33,065 ng·h/ml
- C max ([1]; single oral enflicoxib 4 mg/kg): 577.0 ± 203.4 ng/mL
- T last ([1]; single oral enflicoxib 4 mg/kg): 480 h
- T max ([1]; single oral enflicoxib 4 mg/kg): 132.0 (96–168) h
- terminal half-life read from the graphic profile ([1]; single oral enflicoxib 1 or 4 mg/kg, not adequately determinable): around 14 days
- plasma concentration ([2]; day 0, single 4 mg/kg enflicoxib, average ± SD): 59 ± 34 ng/mL
- plasma concentration ([2]; day 2, single 4 mg/kg enflicoxib, average ± SD): 207 ± 191 ng/mL
- plasma concentration ([2]; day 7, single 4 mg/kg enflicoxib, average ± SD): 321 ± 241 ng/mL
- plasma concentration ([2]; day 14, after second 4 mg/kg dose on day 12, average ± SD): 492 ± 240 ng/mL
- plasma concentration ([2]; day 21, after second 4 mg/kg dose on day 12, average ± SD): 398 ± 172 ng/mL
- maximum plasma level ([3]; day 23, 8 mg/kg loading, 4 mg/kg on days 7, 14, 21): 1748 ± 334 ng/mL
- plasma level at end of experimental period ([3]; day 56, 28 days after last dose administration): 348 ± 152 ng/mL
- CLM/F (θ7), Bootstrap Median ([4]; apparent clearance of pyrazol metabolite, bootstrap): 0.111 L/h
- CLM/F (θ7), Value ([4]; apparent clearance of pyrazol metabolite, θ7·(WGT/9.9)^0.75): 0.111 L/h
- VM/F (θ4), Value ([4]; central compartment, assumed the same as that of enflicoxib): 6.59 L
- VM/F (θ4), Bootstrap Median ([4]; central compartment, bootstrap): 6.60 L
- CLM2/F (θ12), Bootstrap Median ([4]; central-deep peripheral, bootstrap): 0.132 L/h
- CLMP/F (θ8), Bootstrap Median ([4]; central-shallow peripheral, bootstrap): 13.2 L/h
- VM2/F (θ13), Bootstrap Median ([4]; deep peripheral compartment, bootstrap): 13.5 L
- VM2/F (θ13), Value ([4]; deep peripheral compartment, θ13·(WGT/9.9)^1.0): 13.4 L
- CLM2/F (θ12), Value ([4]; distribution clearance central-deep peripheral, θ12·(WGT/9.9)^0.75): 0.131 L/h
- CLMP/F (θ8), Value ([4]; distribution clearance central-shallow peripheral, θ8·(WGT/9.9)^0.75): 13.2 L/h
- estimated terminal half-life ([4]; population PK model): 13.8 days
- Inter-individual variability on CLM/F, Value ([4]; random parameter, %CV): 31%
- Residual variability, Value ([4]; random parameter, %CV): 20%
- Inter-individual variability on CLM/F, Bootstrap Median ([4]; random parameter, bootstrap): 31%
- Residual variability, Bootstrap Median ([4]; random parameter, bootstrap): 20%
- VMP/F (θ9), Bootstrap Median ([4]; shallow peripheral compartment, bootstrap): 29.33 L
- VMP/F (θ9), Value ([4]; shallow peripheral compartment, θ9·(WGT/9.9)^1.0): 29.3 L
- Minimum Effective Concentration (MEC) [5]: 411 ng/mL
- selectivity for COX-2 versus COX-1 [6]: more than 250 fold

Compound: NS(=O)(=O)c1ccc(-n2nc(C(F)(F)F)cc2-c2ccc(F)cc2)cc1 [mavacoxib]
- lameness and pain after induction ([7]; days 0 and 7, mavacoxib 2 mg/kg on days 0 and 14): some degree of lameness and pain
- lameness or pain after induction ([7]; days 14 and 21, after second administration on day 14, mavacoxib 2 mg/kg): none or mild lameness or pain
